From ChEMBL document CHEMBL1128280, “Synthesis, topoisomerase I inhibitory activity, and in vivo evaluation of 11-azacamptothecin analogs” (J Med Chem, 1995)
Values after ≈ are worked out from the molar mass of the structure shown.

Assays:
[1] = Aqueous solubility in pH 5 acetate buffer.; assay type: physicochemical
In short: (§1)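 Excess solid equilibrated in 0.25 mL 0.1 M sodium acetate, pH 5.0, 25 °C, 24 h; filtered (0.22 μm); lactone and carboxylate forms separated by reverse-phase C-18 HPLC, mobile phase 40% organic/60% aqueous with 0.005 M tetrabutylammonium phosphate; quantified against calibration curves of standard peak areas.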

[2] = (§2) Concentration required to inhibit 50% growth of human colon carcinoma cell line (HT-29); assay type: functional, cell-based
In short: (§3)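 MTT microculture tetrazolium assay; cells grown in α-MEM with 15% heat-inactivated FBS, glutamine, pyruvate, insulin, nonessential amino acids, gentamycin, 37 °C, 5% CO2; adhered overnight, exposed to compound 48 h then fresh medium 48 h; 0.17 nM to 10 μM, quadruplicate; 4 h MTT, DMSO extraction; four-parameter logistic fit, usually single curve.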

[3] = Aqueous solubility determined in pH 5 acetate buffer; assay type: physicochemical; in short: as §1
SK-OV-3 = test: Concentration required to inhibit 50% growth of human ovarian cancer cell line(SK-OV-3) was measured; assay type: functional, cell-based; in short: as §3
Mus musculus [4] = test: Delay in tumor growth in mice to 500% volume of day 1 relative to control at dose 90 mg/kg.; assay type: functional
In short: (§4)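 Female nu/nu mice bearing subcutaneous flank HT-29 xenografts; single-bolus subcutaneous maximum tolerated dose first set in tumor-free mice by body weight loss, then split into three portions given over one day (N = 6); caliper volume = length × width²/2; T−C = difference in days for mean tumor volume to reach 500% of initial, treated vs controls.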

Mus musculus [5] = test: Delay in tumor growth in mice to 500% volume of day 1 relative to control at dose 100 mg/kg.; assay type: functional; in short: as §4
HT-29 = test: as §2; assay type: functional, cell-based; in short: as §3
Mus musculus [6] = test: Delay in tumor growth in mice to 500% volume of day 1 relative to control at dose 25 mg/kg.; assay type: functional; in short: as §4
SK-VLB = test: Concentration required to inhibit 50% growth of vinblastine resistant ovarian cancer cell line(SKVLB); assay type: functional, cell-based; settings: Homo sapiens; in short: as §3
Mus musculus [7] = test: Delay in tumor growth in mice to 500% volume of day 1 relative to control at dose 146 mg/kg; assay type: functional; in short: as §4
Mus musculus [8] = test: Delay in tumor growth in mice to 500% volume of day 1 relative to control at dose 120 mg/kg.; assay type: functional; in short: as §4
Mus musculus [9] = test: Delay in tumor growth in mice to 500% volume of day 1 relative to control at dose 200 mg/kg.; assay type: functional; in short: as §4
Mus musculus [10] = test: Delay in tumor growth in mice to 500% volume of day 1 relative to control at dose 54 mg/kg.; assay type: functional
In short: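 Female nu/nu mice (18-24 g) with subcutaneous HT-29 flank xenografts, N = 6. Maximum tolerated single subcutaneous bolus first set by body weight loss in tumor-free nude mice. That dose was split into three portions given over one day. Tumor volume by calipers as length × width²/2. T−C is the delay, in days, for mean tumor volume to reach 500% of initial versus untreated controls.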

SMILES	solubility [3]	IC50 (SK-OV-3)	IC50 (HT-29)	also measured
CCc1c2c(nc3cnccc13)-c1cc3c(c(=O)n1C2)COC(=O)[C@]3(O)CC	–	–	–	solubility [1]: 10 µg/mL (≈ 0.0265 mM)
CCc1c2c(nc3cnc(C(=N)N)cc13)-c1cc3c(c(=O)n1C2)COC(=O)[C@]3(O)CC	> 3000 µg/mL	71 nM	–	IC50 [2]: 311 nM; T-C (Mus musculus [4]): 6 days
CCc1c2c(nc3c[n+](C)ccc13)-c1cc3c(c(=O)n1C2)COC(=O)[C@]3(O)CC.[I-]	–	–	–	solubility [1]: > 2500 µg/mL; T-C (Mus musculus [5]): 3.5 days
CC[C@@]1(O)C(=O)OCc2c1cc1n(c2=O)Cc2c-1nc1cnc(C#CCN)cc1c2C	–	245 nM	–	IC50 [2]: 355 nM
CC[C@@]1(O)C(=O)OCc2c1cc1n(c2=O)Cc2cc3cc[n+]([O-])cc3nc2-1	–	–	–	solubility [1]: 300 µg/mL (≈ 0.821 mM)
CCOC(=O)c1cc2c(CC)c3c(nc2cn1)-c1cc2c(c(=O)n1C3)COC(=O)[C@]2(O)CC	–	–	26 nM	–
CCc1c2c(nc3cnc(C(=N)NO)cc13)-c1cc3c(c(=O)n1C2)COC(=O)[C@]3(O)CC	> 3000 µg/mL	0.8 nM	–	IC50 [2]: 7 nM; T-C (Mus musculus [6]): 15 days
CCc1c2c(nc3cnc(C#N)cc13)-c1cc3c(c(=O)n1C2)COC(=O)[C@]3(O)CC	–	–	17 nM	–
CCc1c2c(nc3cnc(CN)cc13)-c1cc3c(c(=O)n1C2)COC(=O)[C@]3(O)CC	–	32 nM	–	IC50 (SK-VLB): 444 nM
CC[C@@]1(O)C(=O)OCc2c1cc1n(c2=O)Cc2c-1nc1cnc(Br)cc1c2C	–	1 nM	1 nM	IC50 (SK-VLB): 0.5 nM
CCc1c2c(nc3cnc(C#CCN)cc13)-c1cc3c(c(=O)n1C2)COC(=O)[C@]3(O)CC	5700 µg/mL (≈ 13.2 mM)	243 nM	351 nM	T-C (Mus musculus [7]): 1.5 days; IC50 (SK-VLB): 384 nM
CCc1c2c(nc3cnc(Br)cc13)-c1cc3c(c(=O)n1C2)COC(=O)[C@]3(O)CC	–	–	7 nM	–
CC[C@@]1(O)C(=O)OCc2c1cc1n(c2=O)Cc2c-1nc1c[n+]([O-])c(CN)cc1c2C	> 3000 µg/mL	66 nM	–	IC50 [2]: 731 nM; T-C (Mus musculus [8]): 5.3 days
CC[C@@]1(O)C(=O)OCc2c1cc1n(c2=O)Cc2c-1nc1cnc(CN)cc1c2C	7200 µg/mL (≈ 18.3 mM)	17 nM	123 nM	IC50 (SK-VLB): 42 nM; T-C (Mus musculus [9]): 3.4 days
CC[C@@]1(O)C(=O)OCc2c1cc1n(c2=O)Cc2cc3ccccc3nc2-1 [CAMPTOTHECIN]	–	–	–	solubility [1]: < 5 µg/mL
CC[C@@]1(O)C(=O)OCc2c1cc1n(c2=O)Cc2cc3c(CN(C)C)c(O)ccc3nc2-1.Cl [TOPOTECAN HYDROCHLORIDE]	3100 µg/mL	–	–	T-C (Mus musculus [10]): 10.3 days
